APJ ag: APJ receptor agonism | CHO-K1 APJ PathHunter beta-arrestin, luminescence; 0% DMSO wells, 100% apelin | activation, % at 20 µM | 0.11% of 330,000 active | AID 2520;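 active = activation more than six SD over the plate average, tested at 20 µM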;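 also: 0% = DMSO alone and 100% = apelin-13 at 10 nM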
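Test system: CHO-K1 APJ beta-arrestin complementation cell line | Compound: Single test compound dose, 20 µM final, 1% DMSO | Incubation: Compound 90 min 25 °C, reagent 1 h | Measured by: beta-gal luminescence | Read-out basis: APJ–arrestin association signal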
B2AR ag: activates human beta-2 adrenergic receptor causing internalization; P07550; 0.43% of 340,000 active; Am2.2-beta2AR cells, FAP receptor internalization, flow cytometry; response, % (no concentration beside the values);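 active = response above a set limit, near 3 SD of response in nonfluorescent compounds, cut at about 42% in these data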
APJ antag: antagonists of human APJ apelin receptor | P35414 | CHO-K1 APJ beta-arrestin complementation, luminescence | inhibition, % at 20 µM | 0.32% of 330,000 active | AID 2521;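 active = inhibition above about 40% at 20 µM, limit read from the data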;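 also: cells challenged with 10 nM apelin-13 agonist together with compound; plate controls were apelin-13 plus DMSO wells for no effect and DMSO wells lacking apelin-13 for full effect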
EBI2 block: antagonists of human EBI2 receptor | EBI2 beta-arrestin recruitment, luminescence, 7a,25-OHC stimulated | inhibition, % at 5 µM | 0.81% of 360,000 active | AID 651636; in the data active = inhibition above about 38%;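 also: enzyme fragment complementation signal reports receptor beta-arrestin coupling in cells; 0% = agonist plus DMSO wells and 100% = wells without agonist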
Target sequence (P32249 whole entry, looked up, the tested form may be a part): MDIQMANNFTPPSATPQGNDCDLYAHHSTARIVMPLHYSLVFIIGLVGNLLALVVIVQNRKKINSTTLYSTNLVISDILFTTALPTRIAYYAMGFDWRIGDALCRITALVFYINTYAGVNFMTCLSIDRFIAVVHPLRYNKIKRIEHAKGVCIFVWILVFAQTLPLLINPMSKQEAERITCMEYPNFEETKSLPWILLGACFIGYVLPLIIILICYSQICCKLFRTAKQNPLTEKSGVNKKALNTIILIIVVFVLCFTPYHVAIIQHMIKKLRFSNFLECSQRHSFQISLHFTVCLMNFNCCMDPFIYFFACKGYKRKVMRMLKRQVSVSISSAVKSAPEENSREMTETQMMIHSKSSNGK
CXCR6 inh: CXCR6 (human) receptor inhibition; O00574; CHO-K1 PathHunter CXCR6 beta-arrestin, luminescence; inhibition, % at 20 µM; 0.36% of 360,000 active; in the data active = inhibition above about 34%, passing the limit was not always enough;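 also: antagonist mode with CXCL16 agonist at 10 nM final; 0% = 10 nM CXCL16 with DMSO and 100% = unstimulated wells without agonist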
Target sequence (O00574 whole entry, looked up): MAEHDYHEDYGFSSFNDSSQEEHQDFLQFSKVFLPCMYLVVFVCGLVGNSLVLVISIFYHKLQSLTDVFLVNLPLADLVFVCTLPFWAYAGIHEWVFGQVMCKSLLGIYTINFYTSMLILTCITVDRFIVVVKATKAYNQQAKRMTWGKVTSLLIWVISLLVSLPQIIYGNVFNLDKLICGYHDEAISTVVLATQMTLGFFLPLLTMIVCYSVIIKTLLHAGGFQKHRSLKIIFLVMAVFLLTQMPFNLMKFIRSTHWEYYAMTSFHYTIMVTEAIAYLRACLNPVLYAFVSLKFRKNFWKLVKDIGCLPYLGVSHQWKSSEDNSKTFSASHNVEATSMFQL
CCR6 antagonist: antagonists of human CCR6 receptor; P51684; CHO-K1 CCR6 PathHunter beta-arrestin, luminescence, CCL20-stimulated; inhibition, % at 20 µM; 0.49% of 340,000 active; AID 493098;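 active = compounds whose inhibition of the agonist-driven luminescence signal at 20 µM reaches about 50%, limit read from the data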;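 also: cells stimulated with CCL20 at 14 nM final; plate controls were DMSO with CCL20 for no effect and DMSO without agonist for full effect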
CXCR6 antag conf: CXCR6 antagonism confirmation, single concentration | CHO-K1 CXCR6 PathHunter beta-arrestin, luminescence | inhibition, % at 20 µM | 65% of 700 active | shares compounds with CXCR6 inh;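 active = mean inhibition over four retests above 40%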;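 also: receptor stimulated with 10 nM CXCL16 agonist; beta-galactosidase fragment complementation upon beta-arrestin recruitment to receptor; plate controls were CXCL16 plus DMSO for no effect and DMSO without CXCL16 for full effect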
EBI2 antag conf: confirmation of human EBI2 receptor antagonists | shares compounds with EBI2 block | EBI2 beta-arrestin luminescence, 7a,25-OHC antagonism | inhibition, % at 5 µM | 29% of 2,400 active | AID 651997;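 active = inhibition of at least 50%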
EBI2 ag: EBI2 agonism counter-screen; EBI2-expressing cells, agonist mode, luminescence, 60 min; 0% vehicle, 100% 7α,25-dihydroxycholesterol control; activation, % at 5 µM; 2,400 tested, under 10 active; shares compounds with EBI2 block;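 active = activation of at least 50%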
bGal counter: inhibits E. coli beta-galactosidase, counter-screen for EBI2 antagonists; AID 652176; purified beta-galactosidase, luminescent Galacton Star, 15 min; inhibition, % at 5 µM; 1% of 2,400 active; shares compounds with EBI2 block;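 active = replicate-average signal at least 3 plate SD below neutral wells, shown as high inhibition, flagging enzyme-inhibiting false positives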;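 also: 0% = DMSO wells with enzyme and 100% = wells lacking enzyme; higher means stronger loss of beta-gal luminescence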
* hit, by the source's call; / = no result given. Compounds with a hit are over-represented: about 1.8% of the library has one in this group of screens.

SMILES | APJ ag | B2AR ag | APJ antag | EBI2 block | CXCR6 inh | CCR6 antagonist | CXCR6 antag conf | others
COc1cccc(-c2csc(N3CCN(C(=O)Nc4ccccc4OC)CC3)n2)c1 | -4 | -1 | -5 | -2 | 68* | -7 | -8
Cc1nn2c(NCc3ccccn3)cc(C(C)C)nc2c1-c1ccccc1 | -4 | -5 | 7 | -16 | 49* | 52* | 9
O=C(Cc1ccccc1)N1CCC(c2nc3ccccc3[nH]2)CC1 | -2 | -7 | -11 | 7 | 40* | 0 | 6
NC(=O)c1c(NC(=O)c2ccccc2F)sc2c1CCC2 | / | / | / | -4 | 5 | / | /
O=C(Nc1ccccc1)c1ccc(Nc2c([N+](=O)[O-])cc([N+](=O)[O-])c3ccccc23)cc1 | -10 | 15 | 75* | 49* | 56* | 84* | 67* | EBI2 antag conf=47;EBI2 ag=-1;bGal counter=23
O=C(Nc1ccc2oc(-c3ccccc3)nc2c1)c1ccccc1F | 5 | -1 | 18 | 1 | 0 | 15 | /
COc1ccc2oc(=O)c(C(=O)Nc3ccccc3O)cc2c1 | -7 | 16 | 12 | 9 | 11 | 8 | /
O=C1C=CC(=O)N1CCNc1ncc(C(F)(F)F)cc1Cl | -1 | 69* | -12 | 11 | 97* | / | 77*
CCOc1ccc(NC(=S)Nc2ccc(OC(F)(F)F)cc2)cc1 | -1 | -1 | 21 | 76* | 1 | -7 | / | EBI2 antag conf=53*;EBI2 ag=-1;bGal counter=-19
Cc1cccc(CS(=O)(=O)c2ncc(Cl)c(C(=O)NCc3ccc4c(c3)OCO4)n2)c1 | -5 | 13 | -11 | 17 | 57* | 48 | 44*
COc1ccc2cc(C(=O)N3CCC(Cc4ccccc4)CC3)[nH]c2c1 | -1 | -3 | -2 | 77* | 9 | 0 | / | EBI2 antag conf=53*;EBI2 ag=1;bGal counter=3
CC(OC(=O)c1nc(-c2ccccc2)n(-c2ccccc2)n1)C(=O)Nc1cc(Cl)cc(Cl)c1 (configuration not stated) | -1 | 7 | 1 | 3 | 47* | 9 | 13
Cc1ccc(C2=NC(=O)/C(=C/c3cc(O)c(O)c(Br)c3)S2)cc1 | -8 | 13 | 22 | 4 | 32 | 48 | /
O=C(NNC(=O)c1cccc(Br)c1)Nc1ccc(Cl)cc1 | -3 | -2 | -2 | -19 | 1 | 6 | /
CCc1ccc(N2CC(C(=O)Nc3ccc(F)cc3)CC2=O)cc1 (configuration not stated) | 0 | -6 | -19 | 3 | -1 | -3 | /
CCOCC(=O)N1CCC(Cc2ccccc2)CC1 | 1 | 0 | 6 | 10 | -17 | -6 | /
C=CCNc1nc(C(=O)OCC(=O)c2ccccc2)cs1 | -3 | 4 | 0 | -11 | 103* | 0 | 12
C=CCOc1ccc(C=NNc2ccc(S(=O)(=O)Nc3ccccc3C(=O)O)cc2[N+](=O)[O-])cc1OC | -2 | -5 | 11 | 0 | 50* | / | 44*
Cc1ccc(C(=O)Nc2ccc(C(=O)/C=C/c3cccs3)cc2)cc1 | 5 | 12 | -7 | 44 | 4 | 22 | /
C=C1C(=O)OC2C1CCC(C)=C1C(=O)C3OC3(C)C12 (configuration not stated) | / | 28 | / | 52* | 47* | 48 | 59*
COc1ccc(N2CCN(C(=O)COc3cccc4ccccc34)CC2)cc1 | -3 | 1 | 2 | 10 | -5 | 14 | /
O=C1CN(C(=O)CSc2nc3cc(Cl)ccc3c(=O)n2Cc2ccccc2)c2ccccc2N1 | -7 | 10 | 29 | 26 | 43* | 56* | 47*
Cc1cc(C)nc(N/N=C/C2=C(O)CC(c3ccc(F)cc3)CC2=O)n1 (configuration not stated) | -13 | 8 | 23 | 57* | 60* | 78* | 26 | EBI2 antag conf=67*;EBI2 ag=-5;bGal counter=-5
CC(=O)c1ccc(Nc2nc(-c3sc(C)nc3C)cs2)cc1 | / | / | / | 51* | -7 | / | / | EBI2 antag conf=38;EBI2 ag=1;bGal counter=11
COc1ccc(Cl)cc1S(=O)(=O)N1CCN(C(=O)COc2ccccc2)CC1 | -1 | -9 | 1 | 21 | -6 | -7 | /
SMILES | APJ ag | B2AR ag | APJ antag | EBI2 block | CXCR6 inh | CCR6 antagonist | CXCR6 antag conf | others
CCOC(=O)N1CCN(C(=O)c2cc(-c3ccc(F)cc3)[nH]c2C)CC1 | -2 | -10 | -1 | 89* | 3 | 2 | / | EBI2 antag conf=86*;EBI2 ag=-1;bGal counter=-12
COc1ccc(-n2nnnc2SCC(=O)Nc2c(C)n[nH]c2C)cc1 | -6 | 6 | -10 | -6 | 3 | 11 | /
COCCN(C(=O)c1ccc(C)c(S(=O)(=O)N2CCOCC2)c1)c1c(N)n(CC(C)C)c(=O)[nH]c1=O | / | -1 | / | -2 | -8 | 4 | /
Cc1cc(Br)ccc1NC(=O)CNC(=O)c1cnn(C)c1 | -2 | -1 | -34 | 3 | -7 | -5 | /
CCNC(=S)N/N=C(\C)c1ccc(Cl)s1 | -5 | -7 | 30 | 3 | 41* | 32 | 26
N#Cc1c(-c2ccc(Cl)cc2)c(-c2ccc(Cl)cc2)nn(CCO)c1=O | / | 1 | / | 11 | 8 | 13 | /
CCCCc1c(Cc2ccccc2)ncn1CCc1ccccc1OC | / | / | / | 0 | 38* | / | 3
COc1ccc(-c2c(C(=O)c3ccccc3)[nH]c(N)c2C(=O)c2ccc(Br)cc2)cc1OC | / | / | / | 42* | 61* | / | 65* | EBI2 antag conf=41;EBI2 ag=-2;bGal counter=0
CN(Cc1ccccc1)c1nccn2ccnc12 | / | / | / | 0 | -3 | / | /
COc1ccccc1CNC(=O)CN1C(=O)NC2(CCCCCC2)C1=O | -2 | 6 | 11 | -1 | 1 | -2 | /
O=P(Nc1ccccc1)(Nc1ccccc1)c1ccccc1 | / | 3 | / | -2 | -4 | -4 | /
COc1ccc(-c2oc3c(c2C(=O)OCCO)C(OCCO)CCC3)cc1 (configuration not stated) | / | / | / | -2 | -3 | / | /
CC(CN1CCCC1)OC(=O)c1ccc(Cl)cc1 (configuration not stated) | -3 | -11 | -5 | 2 | 84* | 13 | 0
